Compound activity as filed in PubChem BioAssay.
This is a sample that favours compounds with a hit; in the whole collection about 1.5% have one here.
CSN deneddyl inh: inhibitors of CSN-mediated cullin deneddylation, primary screen, biochemical, fluorescence polarization, uHTS | COP9 signalosome complex subunit 5 (Homo sapiens), Q92905 | Purified CSN, SCF-Nedd8-OG deneddylation | inhibition, % at 12.5 µM | 360,000 tested, 0.38% active;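 active = pattern-corrected inhibition above about 35%, with an unprinted fluorescence ratio check between 0.5 and 1.5, limit read from the data, passing the limit was not always enough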;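 note: 0% = enzyme with substrate and 100% = substrate without enzyme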
Target sequence (Q92905 whole entry, looked up, one chain of several): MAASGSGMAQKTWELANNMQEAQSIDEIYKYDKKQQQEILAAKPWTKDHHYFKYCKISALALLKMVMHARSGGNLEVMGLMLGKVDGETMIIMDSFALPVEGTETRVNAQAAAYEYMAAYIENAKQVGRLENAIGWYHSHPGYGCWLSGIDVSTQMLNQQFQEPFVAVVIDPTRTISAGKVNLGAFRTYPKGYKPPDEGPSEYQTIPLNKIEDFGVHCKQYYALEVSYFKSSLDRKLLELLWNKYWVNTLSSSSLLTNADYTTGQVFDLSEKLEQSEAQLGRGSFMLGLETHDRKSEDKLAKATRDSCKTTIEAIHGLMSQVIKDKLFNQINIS
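assay system = purified human Csn5 enzyme expressed in HEK293T cells | amount = 0.24 nM enzyme | buffer or medium = Tris/NaCl/DTT buffer, pH 7.5 | reagent = 10 nM SCFSkp2-Nedd8OG | compound = one concentration, 12.5 µM, 0.25% DMSO | times = 90 min reaction at room temperature | signal = FP | read-out basis = % inhibition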
Rpn11 inh: Rpn11 (PSMD14) deubiquitinase inhibitors, primary screen, biochemical, fluorescence polarization, uHTS; 26S proteasome non-ATPase regulatory subunit 14 (Homo sapiens), O00487; human 26S proteasome, Ub4-pepOG fluorescence polarization; 20S core pre-blocked with epoxomicin; inhibition, % at 20 µM; 360,000 tested, 0.59% active;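 active = inhibition at 20 µM, scaled to each plate's controls, above about 33%, limit read from the data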
HNF4A DNA FP: change in binding of human HNF4A to DNA, primary screen, biochemical, fluorescence polarization, FITC-DNA | Hepatocyte nuclear factor 4-alpha (Homo sapiens), P41235 | AID 1224865, 2016 | activity change, % at 10 µM | 360,000 tested, 0.3% active | 1 h; in the data active = activity change above about 30%, passing the limit was not always enough
TPT1 inhibitor: Candida albicans TPT1 enzyme inhibitors, primary screen, biochemical, fluorescence polarization; inhibition, % at 5 µM; 300,000 tested, 0.81% active; tRNA 2'-phosphotransferase TPT1 (Candida albicans SC5314); recombinant caTPT1, FP RNA substrate dephosphorylation;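 active = inhibition above the mean of all tested compounds plus 3 SD, set per screening campaign, cut at about 24% in these data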;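 note: plate controls were DMSO alone for no effect and ferristatin control at 100 nM for full effect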
caTPT1 confirm: Candida albicans TPT1 inhibitors, confirmation, biochemical, fluorescence polarization, triplicate; shares compounds with TPT1 inhibitor; recombinant caTPT1, RNase T1 coupled; inhibition, % at 5 µM; 2,400 tested, 74% active; AID 2149, 2009;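 active = inhibition above the primary screen limit, the mean inhibition of all tested compounds plus 3 SD, cut at about 25% in these data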
RNase T1 counter: RNase T1 inhibitors, counter-screen for TPT1 inhibitor project, biochemical, fluorescence polarization | shares compounds with TPT1 inhibitor | RNase T1 cleavage, 1536-well | inhibition, % at 5 µM | 2,400 tested, 83% active;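 active = inhibition above the solvent-only control well mean plus 3 SD, limit set per screening run, cut at about 23% in these data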;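 note: plate controls were DMSO wells with enzyme for no effect and wells without RNase T1 for full effect; inhibitors block cleavage so intact labeled substrate keeps polarization high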
Target sequence (P00651 whole entry, looked up): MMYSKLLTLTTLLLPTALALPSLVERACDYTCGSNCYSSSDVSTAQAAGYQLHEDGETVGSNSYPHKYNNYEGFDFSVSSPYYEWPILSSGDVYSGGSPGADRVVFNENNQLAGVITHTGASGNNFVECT
Rpn11 inh conf: Rpn11 (PSMD14) deubiquitinase inhibitors, confirmation, biochemical, fluorescence polarization, single concentration; inhibition, % at 20 µM; AID 602318, 2012; purified human 26S proteasome, Ub4-pepOG fluorescence polarization; proteasome pretreated with epoxomicin; shares compounds with Rpn11 inh; 1,900 tested, 29% active
MMP-2 counter: MMP-2 enzyme inhibition, confirmation, counter-screen for RPN11 inhibitor project, biochemical, fluorescence, single concentration | shares compounds with Rpn11 inh | recombinant MMP-2, FRET peptide cleavage fluorescence | inhibition, % at 20 µM | 1,900 tested, 4% active | AID 602330, 2012;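 note: human MMP-2 activated beforehand with APMA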
Thrombin inh: bovine thrombin protease inhibition, confirmation, counter-screen for Rpn11 inhibitor project, biochemical, fluorescence polarization, single concentration; 1,900 tested, 13% active; shares compounds with Rpn11 inh; AID 602333, 2012; inhibition, % at 20 µM; bovine thrombin cleavage of Ub4-pepOG;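 active = mean inhibition at least 40% at 20 µM, or signal 3 deviations below plate average, so some actives read negative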;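 note: plate controls were thrombin with DMSO for no effect and buffer wells lacking thrombin for full effect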
* = called active by the depositor; / = not tested or not shown; + = active, no number; ! = not active in a repeat. Cut-off read from the data, not from the text of the source, unless noted: active = inhibition above about 40%; inactive = the rest.

SMILES | CSN deneddyl inh | Rpn11 inh | HNF4A DNA FP | TPT1 inhibitor | caTPT1 confirm | RNase T1 counter | others
CC(C)CC1C(C#N)=C(N)SC(N)=C1C#N | 75 | / | 107 | 70* | 87* | 95*
O=C(C1=C(O)C(=O)N(CCN2CCOCC2)C1c1cccc(O)c1)c1cc2ccccc2o1 (centres undefined) | -1 | 8 | 4 | / | / | /
COCCCn1c(=O)/c(=C\c2cccc(OC)c2OC)s/c1=C(/C#N)C(=O)Nc1ccc(C(=O)O)cc1 | 22 | 102* | 14 | 62* | 73* | 87* | Rpn11 inh conf=46*;MMP-2 counter=2;Thrombin inh=86*
Cc1ccccc1C(=O)O/N=C(\N)c1cccc([N+](=O)[O-])c1 | 7 | -2 | -8 | 3 | / | /
COc1ccc(/C=C2\SC(=S)N(CCCC(=O)Nc3ccccc3C(=O)O)C2=O)cc1OC | 8 | 48* | 25 | 39* | 70* | 77* | Rpn11 inh conf=88*;MMP-2 counter=-30;Thrombin inh=81*
CCOC(=O)/C=C/COc1ccccc1[N+](=O)[O-] | -2 | -4 | -1 | 7 | / | /
CCCNC(=O)C(CC)NC(=O)c1cccc([N+](=O)[O-])c1 (centres undefined) | 2 | -1 | -1 | / | / | /
O=C(Nc1ccccc1)c1cccc2c(-c3cccnc3)coc12 | 3 | -7 | 0 | / | / | /
Cc1ccc(CNC(=O)c2c(-c3ccccc3Cl)noc2C)cc1 | 0 | 1 | 3 | -1 | / | /
COc1ccc(C(=O)N2C(=S)NC(=O)/C2=C\c2ccc(C)cc2)cc1 | 43* | 63* | 19 | 34* | 42* | 57* | Rpn11 inh conf=107*;MMP-2 counter=20;Thrombin inh=75*
COc1ccc(-c2c/c(=N\c3nc(-c4ccccc4)c(C)s3)c3ccccc3o2)cc1O | 0 | 26 | 12 | 27* | 22 | 31*
COCCCNC(=O)c1cccc2c(-c3ccnn3C)coc12 | 4 | -4 | -5 | / | / | /
O=C(Nc1cccc2nsnc12)c1ccc(-c2cccc(Cl)c2)o1 | 21 | 72* | 27 | 31* | 30* | 38* | Rpn11 inh conf=21;MMP-2 counter=6;Thrombin inh=10
Cc1ccc(C2C=C(c3ccccc3OC(F)F)Nc3ncnn32)cc1 (centres undefined) | 3 | 7 | -3 | 1 | / | /
COc1cccc(C2CCCN2Cc2nc(-c3sccc3C)oc2C)c1 (centres undefined) | 17 | 28 | 7 | 10 | / | /
CN(C)c1ccc(/C=N/NC(=O)c2ccc(CN3C(=O)c4cccc5cccc3c45)cc2)cc1 | / | / | / | -2 | / | /
N#Cc1ccc(-c2cccnc2)nc1SCC(=O)Nc1sc2c(c1C#N)CCC2 | 9 | 48* | 5 | 46* | 18 | 29* | Rpn11 inh conf=26;MMP-2 counter=9;Thrombin inh=20
CN1/C(=C/C(=S)NC(=O)C2CCC2)C(C)(C)c2ccccc21 | 5 | 54* | 20 | 51* | 13 | 18 | Rpn11 inh conf=-12;MMP-2 counter=21;Thrombin inh=-6
CCC(C)(C)C1CCc2[nH]nc(C(=O)NCc3ccccn3)c2C1 (centres undefined) | 108 | -1 | -4 | -2 | / | /
CCN=c1scc(-c2ccc3c(c2)NC(=O)CO3)n1N=C1CCCC1 | 7 | 44*! | 23 | 43* | 39* | 50* | Rpn11 inh conf=18;MMP-2 counter=-37;Thrombin inh=20
C=CCN=C1S/C(=C\c2ccc(N(C)C)cc2)C(=O)N1CC=C | 16 | 92* | 36* | 44* | 50* | 63* | Rpn11 inh conf=19;MMP-2 counter=-11;Thrombin inh=21
CCOC(=O)NC(=O)/C(C#N)=C/c1ccc(N(C)C)cc1 | 34 | 126* | 56* | 99* | 115* | 125* | Rpn11 inh conf=117*;MMP-2 counter=-28;Thrombin inh=98*
O=C(O)CCN1C(=O)/C(=C/c2ccc(-c3nc4ccccc4s3)o2)SC1=S | 193 | + | 60* | 31* | 46* | 66* | Rpn11 inh conf=173*;MMP-2 counter=-17;Thrombin inh=35
CN1CCc2c(sc3nc(NN)n(Cc4ccccc4)c(=O)c23)C1 | 11 | 39 | 22 | 38* | 46* | 54*
Cc1cc(C=C2C(=O)c3ccccc3C2=O)c(C)n1-c1ccc(C(=O)O)cc1 | 24 | 40* | 3 | 27* | 35* | 47* | Rpn11 inh conf=9;MMP-2 counter=-22;Thrombin inh=12
SMILES | CSN deneddyl inh | Rpn11 inh | HNF4A DNA FP | TPT1 inhibitor | caTPT1 confirm | RNase T1 counter | others
O=C1NC[C@H](CCCCN2CCN(Cc3ccccc3)C(=O)C2=O)N(CC2CCCCC2)C1=O | -7 | / | -2 | / | / | /
COC(=O)c1ccc(C23CC4(C2)[C@H](CN(Cc2cccnc2)[C@@H]4c2ccccc2)C3c2ccc(C(F)(F)F)cc2)cc1 (some centres undefined) | / | / | / | -2 | / | /
O=C(O)CCCN1C(=O)/C(=C\c2ccc(-c3nc4ccccc4s3)o2)SC1=S | 117 | 159* | 26 | 30* | 48* | 75* | Rpn11 inh conf=70*;MMP-2 counter=29;Thrombin inh=-47
O=C1N/C(=C/c2ccc(N3CCCC3)cc2)C(=O)N1c1ccccc1 | 9 | 41* | 16 | 34* | 49* | 63* | Rpn11 inh conf=3;MMP-2 counter=-20;Thrombin inh=-7
CCOC(=O)c1cc(-c2ccccc2)sc1NC(=O)C(C)(C)C | 0 | -2 | -3 | 2 | / | /
O=C(C[n+]1cc(Br)cc2ccccc21)c1ccc(Br)cc1 | 4 | 22 | -1 | 27* | 36* | 48*
CCOC(=O)CCSc1nc(C(C)(C)C)cc(C(F)(F)F)c1C#N | 1 | -4 | -13 | 1 | / | /
COc1ccccc1C1CC(c2ccc(NS(C)(=O)=O)cc2)=NN1S(=O)(=O)c1ccccc1 (centres undefined) | -2 | -2 | 0 | -2 | / | /
C/C(=C\C(=O)c1c(O)cc(C)oc1=O)N(C)C | -4 | -5 | 1 | -8 | / | /
CCOC(=O)C1=C(CSc2nc(CC)c(C)cc2C#N)OC(N)=C(C#N)C1c1ccccc1 (centres undefined) | 0 | 10 | 3 | 4 | / | /
Cc1ccc(-c2ccc(/C=C/C(=O)c3ccccc3)o2)cc1 | -7 | 76* | 16 | 48* | 77* | 84* | Rpn11 inh conf=28;MMP-2 counter=-15;Thrombin inh=-2
